Assay [1] concerns Staphylococcus aureus. Description: Antibacterial activity against Telithromycin resistant Staphylococcus aureus RN4220 carrying rplD and rplV genes. The assay is classed as functional. In outline: (§1)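 MICs determined in Luria-Bertani medium at 37°C. Resistant mutants of S. aureus RN4220 came from spreading 0.3 ml of an overnight brain heart infusion broth culture onto Luria-Bertani plates containing 1 μg/ml telithromycin. These plates were incubated at 37°C for 1 week.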

Assay [2] relates to Staphylococcus aureus. Description: Antibacterial activity against Telithromycin resistant Staphylococcus aureus isolate KT04 carrying duplication in the carboxy-terminal region of L22 ribosomal protein. The assay is classed as functional. In outline:
as §1

Assay [3] relates to Staphylococcus aureus. Nature of the assay: Antibacterial activity against Telithromycin resistant Staphylococcus aureus isolate KT05 carrying rplD and rplV mutant genes. The assay is classed as functional. The method in brief:
as §1

Assay [4] concerns Staphylococcus aureus. Description: Antibacterial activity against Telithromycin resistant Staphylococcus aureus isolate KT06 carrying duplication in the carboxy-terminal region of L22 ribosomal protein. Format: functional. The method in brief:
as §1

In assay [5] the test system is Staphylococcus aureus. Description: Antibacterial activity against Telithromycin resistant Staphylococcus aureus isolate KT09 carrying rplD and rplV mutant genes. The assay is classed as functional. In outline: as §1
Assay [6] concerns Staphylococcus aureus. Nature of the assay: Antibacterial activity against Telithromycin resistant Staphylococcus aureus isolate KT10 carrying rplD and rplV mutant genes. The assay is classed as functional. The method in brief:
as §1

In assay [7] the test system is Staphylococcus aureus. Description: Antibacterial activity against Telithromycin resistant Staphylococcus aureus isolate KT11 carrying rplD and rplV mutant genes. Format: functional. In outline: as §1
The test system of assay [8] is Staphylococcus aureus. Description: Antibacterial activity against Telithromycin resistant Staphylococcus aureus isolate KT01 carrying rplB-derived insertion of L22 ribosomal protein.
In assay [9] the test system is Staphylococcus aureus. Description: Antibacterial activity against Telithromycin resistant Staphylococcus aureus isolate KT02 carrying rplB-derived insertion of L22 ribosomal protein.

SMILES strings stand for the structures. In brackets after ≈: the same amount, converted by molar mass.

Consider `CC[C@H]1OC(=O)[C@H](C)C(=O)[C@H](C)[C@@H](O[C@@H]2O[C@H](C)C[C@H](N(C)C)[C@H]2O)[C@](C)(OC)C[C@@H](C)C(=O)[C@H](C)[C@H]2N(CCCCn3cnc(-c4cccnc4)c3)C(=O)O[C@]12C` [TELITHROMYCIN], for which the MIC (usually the lowest concentration found to suppress growth) amounted to 0.03 µg/mL (≈ 0.0369 µM) in assay [1]; 16 µg/mL (≈ 19.7 µM) in assay [2]; 16 µg/mL (≈ 19.7 µM) in [3]; 4 µg/mL (≈ 4.93 µM) in assay [4]; 2 µg/mL (≈ 2.46 µM) in [5]; 4 µg/mL (≈ 4.93 µM) in [6]. Besides, the MIC in assay [7] is 8 µg/mL (≈ 9.85 µM); in [8] it was 16 µg/mL (≈ 19.7 µM); in assay [9], 8 µg/mL (≈ 9.85 µM).
With `CC[C@H]1OC(=O)[C@H](C)[C@@H](O[C@H]2C[C@@](C)(OC)[C@@H](O)[C@H](C)O2)[C@H](C)[C@@H](O[C@@H]2O[C@H](C)C[C@H](N(C)C)[C@H]2O)[C@](C)(O)C[C@@H](C)C(=O)[C@H](C)[C@@H](O)[C@]1(C)O` [ERYTHROMYCIN], the MIC came out at 0.12 µg/mL (≈ 0.164 µM) in assay [1]; 32 µg/mL (≈ 43.6 µM) in assay [2]; 32 µg/mL (≈ 43.6 µM) in assay [3]; 16 µg/mL (≈ 21.8 µM) in assay [4]; 8 µg/mL (≈ 10.9 µM) in assay [5]; 4 µg/mL (≈ 5.45 µM) in assay [6]. For the same molecule, the MIC amounted to 16 µg/mL (≈ 21.8 µM) in assay [7], 32 µg/mL (≈ 43.6 µM) in assay [8] and 32 µg/mL (≈ 43.6 µM) in [9].

Values taken from ChEMBL document CHEMBL1255279, “Selection for high-level telithromycin resistance in Staphylococcus aureus yields mutants resulting from an rplB-to-rplV gene conversion-like event” (2008).
